A short description of test [1]: inhibitors of TNFa-induced NFkB p65 translocation, primary screen, imaging, HUVEC, MLSMR starter and 10KST1 sets (AID 438;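 active means inhibition above 20% together with a positive visual image hit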;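 further: compound added about 3h40 before a 20 min TNFalpha stimulation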;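 on inhibition: signal is the nuclear over cytoplasmic p65 intensity ratio per well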). As to conditions: HUVEC TNFa-induced p65 nuclear translocation; cell count: measured here: nuclei count (cytotoxicity indicator), at 2.08 µM; inhibition: at 2 µM, stronger effect = higher value, 0% TNFa-plus-vehicle, 100% no-TNFa wells.
Test [2] is described as follows: reduction of polyQ htt aggregates in cells – imaging, exon1htt(103Q)mCFP cells, high-content imaging, primary screen (AID 483;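 active means visual image review flags a hit and inhibition of aggregation exceeds 20%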;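 further: compound exposure lasted 3 days before fixation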;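 on nuclei count: percent of the per-plate median nuclei count of sample wells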). As to conditions: exon1htt(103Q)mCFP cell line, aggregate imaging, at 2 µM; inhibition of aggregation: stronger effect = higher value; nuclei count: measured here: cell count, toxicity.
The nature of test [3]: endothelial E-selectin expression blockers – imaging, HUVEC, immunofluorescence, MLSMR starter and 10KST1 sets, primary screen (AID 487;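 active means visually confirmed hit in the image check and inhibition above 20%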;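 on inhibition: signal is fraction of cell area covered by stained E-selectin grains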;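 on nuclei count: 100% = median nuclei count of all wells on the same plate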). As to conditions: HUVEC TNFalpha-induced E-selectin immunofluorescence imaging, at 2 µM; inhibition: stronger effect = higher value; nuclei count: measured here: cell number, toxicity.
In test [4] the target is Voltage-gated potassium channel subunit beta-2 (Rattus norvegicus) (UniProt P62483). Briefly: inhibitors of rat Kvbeta2 reductase activity – biochemical, NADPH fluorescence, primary screen (AID 622).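 Further: slope of raw intensity against log time taken from 70 to 1610 s.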 As to conditions: recombinant KvBeta, 4-cyanobenzaldehyde reduction, at 10 µM, stronger effect = higher value.
Test [5] shares this target. Put plainly: enhancers of rat Kvbeta2 NADPH turnover – biochemical, NADPH fluorescence, primary screen (AID 623;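 active means NADPH fluorescence slope more negative than the mean of all samples by about 3 SD, 99.7% confidence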;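 further: fluorescence intensity change per second fitted from 20 to 320 s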). As to conditions: Recombinant KvBeta, NADPH fluorescence decrease slope, 10 min; at 10 µM; stronger effect = lower value.
Test [6] deals with Alpha-2C adrenergic receptor (Homo sapiens) (UniProt P18825). Briefly: compounds altering alpha2C-coupled GIRK flux – cell-based, HEK293 alpha2C/GIRK1/2, thallium flux, primary screen (AID 624;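 active means fluorescence slope after compound addition differing from the mean of all screened samples at 99.7% confidence, in either direction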;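 further: slope of fluorescence ratio to pre-addition baseline per second over 15 to 24 s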). As to conditions: thallium flux BTC fluorescence, at 10 µM, actives lie on both sides.
The nature of test [7]: inhibitors of larval lipid processing in zebrafish, primary screen, whole organism, PED6 fluorescence, gall bladder and intestine (AID 686;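 active means a full or partial loss of lipid-probe fluorescence in the fish gall bladder, intestine or both, judged by eye; inactive means no fluorescence loss, or compound toxic to the fish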;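 further: larvae 5 to 7 days old with five fish per well; signal comes from phospholipase A2 cleavage of quenched PED6 carried via bile; overnight exposure to compound and PED6 before scoring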). As to conditions: Zebrafish larvae PED6 lipid processing, fluorescence scoring; screened at 20 µM (by protocol). The essentials:
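Doses: 20 µM single dose. Test system: live zebrafish larvae aged 5-7 days, whole organism. Quantity: five larvae per well. Measured by: By-eye fluorescence microscopy. Reagent: ingested quenched lipid PED6 at 100 nM. Read-out: visual per-well fluorescence inhibition score. Times: overnight exposure of larvae to compound plus PED6.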

The nature of test [8]: blockers of RIG-like receptor reporter activation – cell-based, Sendai virus stimulus, luciferase, 10K MLSCN set, TLR/RLR signaling modifier project, primary screen (AID 602276;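 active means inhibition at or above 50% at 10 µM; inactive means inhibition below 50%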;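 further: firefly luciferase from ISG56 promoter only with Renilla not read in this screen; 0% = Sendai virus plus DMSO and 100% = medium plus DMSO without virus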). As to conditions: HEK293 RL24 IRF3 luciferase reporter, at 10 µM, stronger effect = higher value. A general note: A reporter such as luciferase makes a cellular process visible.
Test [9] in a line: TLR3 IRF3 reporter activation blockers – cell-based, poly I:C stimulus, luciferase, 10K MLSCN set, primary screen (AID 602277;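 active means inhibition of the reporter signal at or above 50%; inactive means inhibition below 50%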). As to conditions: HEK293-TLR3 RL24 IRF3 luciferase reporter, at 10 µM, stronger effect = higher value.

Structures are written as SMILES. Calls of active or inactive are those of the source.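 How the source made its calls, unless noted: active means fluorescence slope higher than the sample average by over 3 SD (cut at about -0.22 in these data, passing the limit was not always enough); inactive means the rest.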

Sequence of Alpha-2C adrenergic receptor (Homo sapiens) (P18825 whole entry, looked up): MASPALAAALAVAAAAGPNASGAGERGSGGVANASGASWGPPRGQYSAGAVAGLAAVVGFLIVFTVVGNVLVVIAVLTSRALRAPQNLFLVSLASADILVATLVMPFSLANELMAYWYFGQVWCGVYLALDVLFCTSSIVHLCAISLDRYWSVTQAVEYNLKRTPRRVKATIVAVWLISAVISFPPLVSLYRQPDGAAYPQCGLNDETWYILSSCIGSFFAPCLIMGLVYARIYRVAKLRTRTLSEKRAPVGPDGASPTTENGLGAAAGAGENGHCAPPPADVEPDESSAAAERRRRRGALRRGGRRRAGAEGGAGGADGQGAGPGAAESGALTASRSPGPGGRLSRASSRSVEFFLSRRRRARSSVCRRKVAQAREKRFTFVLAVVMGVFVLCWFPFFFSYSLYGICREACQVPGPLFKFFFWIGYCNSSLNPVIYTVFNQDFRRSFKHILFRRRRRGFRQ
Sequence of Voltage-gated potassium channel subunit beta-2 (Rattus norvegicus) (P62483 whole entry, looked up): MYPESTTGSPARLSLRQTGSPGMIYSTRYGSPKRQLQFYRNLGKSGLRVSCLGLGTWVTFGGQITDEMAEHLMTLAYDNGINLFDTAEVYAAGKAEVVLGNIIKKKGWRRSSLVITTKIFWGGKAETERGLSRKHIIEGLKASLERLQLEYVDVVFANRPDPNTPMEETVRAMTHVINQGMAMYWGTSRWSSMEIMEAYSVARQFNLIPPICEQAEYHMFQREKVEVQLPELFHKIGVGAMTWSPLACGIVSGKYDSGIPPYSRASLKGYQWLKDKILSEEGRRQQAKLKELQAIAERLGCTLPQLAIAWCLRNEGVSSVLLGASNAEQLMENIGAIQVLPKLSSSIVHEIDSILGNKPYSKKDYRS

In the case of `COc1ccc(-c2noc(CCCOc3ccccc3)n2)cc1OC`, the cell count in [1] was 429. Moreover, the inhibition – broadly, the drop in the measured response relative to a control, in per cent – in [1] is 1.5% (inactive); in test [3], -33% (inactive); in test [8] it was -2.22% (inactive); in test [9] it was -9.66% (inactive). Further, in test [2], the inhibition of aggregation is 21% (inactive). Further, the nuclei count in test [2] was found to be 93%; in [3], 134%. In addition, in test [4], the fluorescence slope is -0.473 (inactive). In test [5], the NADPH fluorescence slope is -1.6e-05 (inactive). Besides, in test [6], the slope is 0.00512 (inactive). In addition, in [7], the result was inactive.
Regarding `O=C1c2ccccc2C(=O)N1c1cccc(-c2nc3ccccc3o2)c1`, in [1], the cell count was 464. Besides, the inhibition in test [1] was 7.6% (inactive); in test [3], -175% (inactive); in [8] it was 2.66% (inactive); in [9], 4.23% (inactive). In test [2], the inhibition of aggregation was 4% (inactive). Also, the figures for the nuclei count in test [2] and in test [3] were 104% and 130%, respectively. For the same compound, the fluorescence slope in test [4] is -0.384 (inactive). Moreover, in test [5], the NADPH fluorescence slope was -5.2e-05 (inactive). Besides, the slope in test [6] was 0.00482 (inactive). The compound was classed as inactive in test [7].
As to `Cc1onc(-c2ccccc2)c1C(=O)NCc1cccnc1`, in test [1], the cell count is 272. The inhibition was -15.4% (inactive) in test [1], -22.8% (inactive) in test [3], 6.6% (inactive) in test [8] and 8.85% (inactive) in test [9]. For the same compound, the inhibition of aggregation in test [2] is -24.1% (inactive). Moreover, the nuclei count was determined as 120% in test [2] and 112% in test [3]. Besides, the fluorescence slope in test [4] was -0.385 (inactive). Moreover, the NADPH fluorescence slope in test [5] was -6.1e-05 (inactive). In [6], the slope is 0.00521 (inactive). Besides, the call in test [7] was inactive.
Turning to `O=C(NCC1CCCO1)c1cc(-c2ccncc2)nc2ccc(S(=O)(=O)N3CCOCC3)cc12` (stereo unspecified), the cell count in test [1] turned out to be 878. In addition, the inhibition was 2.1% (inactive) in [1], -91% (inactive) in test [3], 10.6% (inactive) in [8] and 10.8% (inactive) in test [9]. Besides, the inhibition of aggregation in test [2] was -9.7% (inactive). Besides, the nuclei count was 106% in [2] and 129% in test [3]. The fluorescence slope in test [4] is -0.387 (inactive). Further, the NADPH fluorescence slope in [5] was -9.2e-05 (inactive). For the same compound, in [6], the slope is 0.00498 (inactive). Moreover, the result in test [7] was inactive.
`COc1ccccc1OCc1ccc(C(=O)N2CCN(C(=O)c3ccco3)CC2)cc1`: in test [1], the cell count came to 502. In addition, the inhibition in test [1] is -32.6% (inactive); in [3] it was -92.1% (inactive); in [8] it was 1.91% (inactive); in test [9] it was 18% (inactive). The inhibition of aggregation in [2] is 6% (inactive). Further, the results for the nuclei count in test [2] and in test [3] were 98.6% and 103%, respectively. In addition, in test [4], the fluorescence slope was -0.416 (inactive). Besides, the NADPH fluorescence slope in [5] is -3e-05 (inactive). Moreover, the slope in test [6] is 0.00401 (inactive). The call in test [7] was inactive.
For `O=C(O)C(c1ccccc1)N1CCCC1` (stereo unspecified), the cell count in test [1] came out at 643. For the same compound, the inhibition was 3.4% (inactive) in test [1], -110% (inactive) in test [3], 13% (inactive) in [8] and 8.7% (inactive) in test [9]. The inhibition of aggregation in [2] is -1.7% (inactive). In addition, the nuclei count in test [2] was 108%; in test [3], 104%. For the same compound, in [4], the fluorescence slope was -0.291 (inactive). The NADPH fluorescence slope in test [5] was -6.9e-06 (inactive). Also, the slope in test [6] is 0.00482 (inactive). Further, in [7], the result was inactive.
`COc1ccc(Cl)cc1NC(=O)CSc1nncn1-c1cccnc1`: the cell count in test [1] was 391. In addition, the inhibition in [1] was -10.2% (inactive); in [3], 60.5% (active); in [8], 15.1% (inactive); in [9], 22.7% (inactive). For the same compound, in [2], the inhibition of aggregation was 25.6% (inactive). The nuclei count in test [2] is 58.8%; in test [3], 93.1%. The fluorescence slope in test [4] was -0.296 (inactive). In addition, the NADPH fluorescence slope in test [5] was 1.5e-05 (inactive). The slope in test [6] was 0.00524 (inactive). For the same compound, the compound was called inactive in test [7].
For the compound `COc1ccc(S(=O)(=O)NCCCN2CCOCC2)c2ccccc12`, in test [1], the cell count was found to be 674. The inhibition in [1] is -3.5% (inactive); in test [3] it was -82.6% (inactive); in test [8], 14.4% (inactive); in test [9], 19.6% (inactive). Also, in test [2], the inhibition of aggregation is -7.8% (inactive). The nuclei count in test [2] was determined as 102%; in [3], 100%. Besides, the fluorescence slope in test [4] is -0.356 (inactive). Further, the NADPH fluorescence slope in test [5] is -3.4e-05 (inactive). The slope in [6] is 0.00569 (inactive). In test [7], the result was inactive.
For the compound `COc1cccc(NC(=O)N2CCCC2C(=O)Nc2ccc3c(c2)OCO3)c1` (stereo unspecified), the cell count in test [1] was found to be 649. The inhibition in [1] is 5.8% (inactive); in test [3], -117% (inactive); in [8], 13.7% (inactive); in test [9], 18.8% (inactive). In [2], the inhibition of aggregation was -11.8% (inactive). The nuclei count in test [2] was 57.5%; in [3], 106%. Besides, the fluorescence slope in test [4] was -0.351 (inactive). In addition, the NADPH fluorescence slope in test [5] was -6.1e-05 (inactive). The slope in [6] was 0.00477 (inactive). Besides, the outcome in test [7] was inactive.
For `CC(C(=O)NC(=O)NC1CCCCC1)N1CCN(c2ccccn2)CC1` (stereo unspecified), the cell count in test [1] came to 611. Also, the inhibition was -16.9% (inactive) in test [1], 0.2% (inactive) in [3], 5.51% (inactive) in test [8] and 9.31% (inactive) in [9]. Also, the inhibition of aggregation in [2] is 8.1% (inactive). In addition, the nuclei count was 107% in test [2] and 134% in test [3]. In test [4], the fluorescence slope is -0.397 (inactive). In addition, the NADPH fluorescence slope in test [5] was -4.4e-05 (inactive). For the same compound, in [6], the slope is 0.00612 (inactive). Besides, the call in [7] was inactive.
For the compound `CC(=O)N1CCc2cc(S(=O)(=O)NCCC(=O)Nc3cc(C)cc(C)c3)ccc21`, the cell count in test [1] is 611. Also, the inhibition in [1] is -11.5% (inactive); in test [3] it was 25.9% (inactive); in test [8], 12.9% (inactive); in test [9], 12.5% (inactive). The inhibition of aggregation in test [2] is 15.1% (inactive). The values for the nuclei count in test [2] and in test [3] were 97.8% and 98%, respectively. Besides, the fluorescence slope in [4] is -0.399 (inactive). For the same compound, the NADPH fluorescence slope in test [5] is -8.9e-05 (inactive). The slope in test [6] is 0.00432 (inactive). In addition, in test [7], the outcome was inactive.
As to `O=C(Nc1sccc1C(=O)NCc1ccco1)c1cccnc1`, the cell count in test [1] stood at 343. The inhibition was 2.1% (inactive) in test [1], -92.1% (inactive) in test [3], 5.47% (inactive) in [8] and -21.6% (inactive) in [9]. The inhibition of aggregation in [2] is -22.2% (inactive). In addition, the nuclei count in test [2] is 103%; in [3] it was 119%. For the same compound, in [4], the fluorescence slope is -0.461 (inactive). Further, the NADPH fluorescence slope in test [5] was -3.3e-05 (inactive). In addition, the slope in test [6] was 0.00445 (inactive). Moreover, in [7], the compound was classed as inactive.
`CCCCCCn1c(CN2CCN(Cc3ccccc3)CC2)nc2c1c(=O)n(C)c(=O)n2C`: the cell count in test [1] was 255. Further, the inhibition in test [1] was -15.1% (inactive); in [3], 24.2% (inactive); in [8] it was 23% (inactive); in [9] it was 17.3% (inactive). In addition, the inhibition of aggregation in test [2] is 9.8% (inactive). The figures for the nuclei count in test [2] and in [3] were 84.1% and 64%, respectively. The fluorescence slope in test [4] was -0.43 (inactive). The NADPH fluorescence slope in [5] was -5.6e-05 (inactive). Besides, in test [6], the slope is 0.00491 (inactive). The compound was called inactive in test [7].

The values above are taken from PubChem BioAssay.
